Results on 16 compounds are retold here after ChEMBL document CHEMBL5512639, “Insights from structure-activity relationships and the binding mode of peptidic α-ketoamide inhibitors of the malaria drug target subtilisin-like SUB1” (Eur J Med Chem, 2024).

Broadly, the pIC50 is the negative decadic logarithm of the IC50, by convention in mol/L. For orientation: inhibition means the percentage by which the read-out fell short of the control. For orientation: ΔTm means the shift of the melting midpoint relative to a reference. The pKi is −log10 of the Ki, conventionally taken in molar units.

pIC50, pKi: −log10 of the molar value. Active and inactive are the calls of the source. No cut-off for these calls is given here. Numbered stars: 1 amine (or outer) side, 2 acyl side, 3 side chain; on linkers, the order of the positions; unused ones are H or OH. Square brackets hold non-standard residues; d marks the D form. Peptide text beside a SMILES is read from it. * marks the point of attachment. Ala(1H-tetrazol-5-yl) = N[C@@H](Cc1nnn[nH]1)C(=O)O; Asp(3,3-Me2) = CC(C)(C(=O)O)[C@H](N)C(=O)O; X3 = NC(=O)CC[C@H](N[*:1])C(=O)C(=O)[*:2]; Gly(cPent) = N[C@H](C(=O)O)C1CCCC1; X1 = C[C@H](N[*:1])C(=O)C(=O)[*:2]; Pentanoyl(4-Me) = CC(C)CCC(=O)*; Cha = N[C@@H](CC1CCCCC1)C(=O)O; Chg = N[C@H](C(=O)O)C1CCCCC1; OAll = C=CCO*

For series [1], the system named is Subtilisin-like protease 1 (Plasmodium vivax). Briefly: Binding affinity to Plasmodium vivax SUB1 using Dabsyl-KLVGADDV-SLA-EDANS as substrate using catalytic domain assessed as dissociation constant (Koff) by jump dilution assay.
The target in series [2] is T1, Subtilisin-like protease 1 (Plasmodium falciparum, UniProt O61142).
T1 sequence (O61142 whole entry): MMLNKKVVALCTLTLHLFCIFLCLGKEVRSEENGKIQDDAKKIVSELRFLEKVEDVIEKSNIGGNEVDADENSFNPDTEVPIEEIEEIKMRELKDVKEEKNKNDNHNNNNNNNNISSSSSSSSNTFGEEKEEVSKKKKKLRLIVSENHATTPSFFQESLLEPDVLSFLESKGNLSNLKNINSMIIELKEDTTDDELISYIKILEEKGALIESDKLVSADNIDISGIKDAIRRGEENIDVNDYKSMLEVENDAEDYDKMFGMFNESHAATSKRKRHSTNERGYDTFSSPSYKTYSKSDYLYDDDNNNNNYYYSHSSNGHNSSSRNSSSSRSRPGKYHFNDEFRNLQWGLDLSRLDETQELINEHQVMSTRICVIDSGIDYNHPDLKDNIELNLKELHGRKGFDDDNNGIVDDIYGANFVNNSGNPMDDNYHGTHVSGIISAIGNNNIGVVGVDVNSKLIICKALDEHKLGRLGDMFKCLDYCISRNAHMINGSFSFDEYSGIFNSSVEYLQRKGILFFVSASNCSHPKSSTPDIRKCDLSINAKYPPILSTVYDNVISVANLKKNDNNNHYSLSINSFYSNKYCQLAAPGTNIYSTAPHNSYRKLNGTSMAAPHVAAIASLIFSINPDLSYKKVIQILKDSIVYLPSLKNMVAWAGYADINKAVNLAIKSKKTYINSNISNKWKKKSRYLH
Put plainly: Inhibition of full length recombinant Plasmodium falciparum SUB1 using Dabsyl-KLVSADNIDIS-EDANS as substrate measured every 2 mins for 1 hr by FRET assay.

Series [3] deals with Plasmodium falciparum. Briefly: Antiparasitic activity against Plasmodium falciparum infected in human Erythrocyte assessed as inhibition of merozoite egress from human Erythrocyte at 100 uM measured for 8 hrs by flow cytometry analysis relative to control. It counts as functional. Summed up:
(§1)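 P. falciparum cultured in human RBCs, RPMI 1640 with 25 mM HEPES, 2.5% Albumax II, 100 μM hypoxanthine, 37 °C, 5% O2/5% CO2. Sorbitol-synchronized, plasmion-enriched late schizonts at 2% hematocrit, 1% parasitemia exposed to compound for 8 h. Fixed in glutaraldehyde, permeabilized, RNase-treated, stained with YOYO-1. Ring parasitemia by flow cytometry (100,000 events) vs DMSO. Triplicate; IC50 from 16 concentrations, 180 to 0.8 μM.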
A general note: A flow cytometer gives signals particle by particle.

Series [4] relates to Subtilisin-like protease 1 (Plasmodium vivax). Put plainly: Binding affinity to Plasmodium vivax SUB1 using Dabsyl-KLVGADDV-SLA-EDANS as substrate using catalytic domain assessed as bound half life by jump dilution assay.
The nature of series [5]: Inhibition of full length recombinant Plasmodium vivax SUB1 expressed in Drosophila S2 cells using Dabsyl-KLVGADDV-SLA-EDANS as substrate measured every 2 mins for 1 hr by FRET assay.
The nature of series [6]: Selectivity ratio of IC50 for inhibition of full length recombinant Plasmodium vivax SUB1 expressed in Drosophila S2 cells using Dabsyl-KLVGADDV-SLA-EDANS as substrate to IC50 for inhibition of full length recombinant Plasmodium falciparum SUB1 using Dabsyl-KLVSADNIDIS-EDANS as substrate.
Series [7] can be described thus: Metabolic stability in human serum measured after 24 hrs by LC-MS analysis. It counts as ADME, cell-free. The conditions noted are these: read-out: Stability. In short, it runs like this:
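Pooled human serum prewarmed 20 min at 37 °C; peptide added to 0.6 mM final. Aliquots taken over 0-24 h and proteins precipitated with MeCN/H2O/formic acid. Supernatant lyophilized and analysed by LC-SWATH-MS. Intact peak area expressed as % of the 0 h value. Two independent experiments in duplicate, mean ± SEM.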

Series [8] relates to Plasmodium falciparum. Put plainly: Antiparasitic activity against Plasmodium falciparum infected in human Erythrocyte assessed as inhibition of merozoite egress from human Erythrocyte at 25 uM measured for 8 hrs by flow cytometry analysis relative to control. The series is classed as functional. Summed up:
as §1

Series [9] has as its system Plasmodium falciparum. Put plainly: Antiparasitic activity against Plasmodium falciparum infected in human Erythrocyte assessed as inhibition of merozoite egress from human Erythrocyte measured for 8 hrs by flow cytometry analysis. It counts as functional, organism-based. Summed up:
as §1

Series [10] deals with Subtilisin-like protease 1 (Plasmodium vivax). Put plainly: Binding affinity to Plasmodium vivax SUB1 catalytic domain assessed as thermal stabilization by measuring change in melting temperature by differential scanning fluorimetry.
For series [11], the target named is T1, Subtilisin-like protease 1. Briefly: Inhibition of Plasmodium falciparum SUB1 assessed as inhibition constant.

As for `CC(=O)N[C@H](C(=O)N[C@H](C(=O)N[C@@H](C)C(=O)N[C@@H](C)C(=O)C(=O)N[C@@H](CC(=O)O)C(N)=O)[C@@H](C)O)C1CCCC1` (Ac-[Gly(cPent)]TA[X1]D-NH2), in series [1], the K was 0.034 min⁻¹. Besides, the pIC50 was 6.26 in series [2] and 7.00 in [5]. For the same compound, in the series on Plasmodium falciparum [3], the inhibition at 100 µM stood at 32%. For the same compound, the T1/2 in series [4] was determined as 20 min.
As for `C=CCOC(=O)CC[C@H](NC(=O)[C@H](CC(=O)O)NC(=O)C(=O)[C@H](C)NC(=O)[C@H](C)NC(=O)[C@@H](NC(=O)[C@@H](NC(C)=O)[C@@H](C)CC)[C@@H](C)O)C(N)=O` (Ac-ITA[X1]DE(OAll)-NH2), the K in series [1] was found to be 0.074 min⁻¹. Further, the pIC50 in series [2] was 5.71; in series [5] it was 6.74. Further, the inhibition at 100 µM in the series on Plasmodium falciparum [3] was found to be 13%. Moreover, the T1/2 in series [4] turned out to be 10 min. Also, the Ratio IC50 in [6] came out at 9. In addition, in [7], the remaining at 24 h is around 95%.
For the compound `C=CCOC(=O)CC[C@H](NC(=O)[C@@H](NC(=O)C(=O)[C@H](C)NC(=O)[C@H](C)NC(=O)[C@@H](NC(=O)[C@@H](NC(C)=O)C1CCCC1)[C@@H](C)O)C(C)(C)C(=O)O)C(N)=O` (Ac-[Gly(cPent)]TA[X1][Asp(3,3-Me2)]E(OAll)-NH2), the pIC50 is 5.99 in [2] and 6.74 in [5]. For the same compound, the inhibition at 100 µM in the series with Plasmodium falciparum [3] was determined as 3%.
On to `CC[C@H](C)[C@H](NC(=O)[C@H](CC(=O)O)NC(=O)C(=O)[C@H](C)NC(=O)[C@H](C)NC(=O)[C@@H](NC(=O)[C@@H](NC(C)=O)C1CCCC1)[C@@H](C)O)C(N)=O` (Ac-[Gly(cPent)]TA[X1]DI-NH2), for which the pIC50 in [2] is 7.77; in series [5] it was 7.85. Further, the inhibition at 100 µM in the series with Plasmodium falciparum [3] was 99.8%. Moreover, the inhibition at 25 µM with Plasmodium falciparum [8] was found to be 25%.
In the case of `CC(=O)N[C@H](C(=O)N[C@H](C(=O)N[C@@H](C)C(=O)N[C@@H](C)C(=O)C(=O)N[C@@H](CC(=O)O)C(=O)N[C@@H](CCC(=O)O)C(N)=O)[C@@H](C)O)C1CCCC1` (Ac-[Gly(cPent)]TA[X1]DE-NH2), the pIC50 in [2] was 7.06; in series [5], 7.52. In addition, the inhibition result in the series on Plasmodium falciparum [3] was “inactive”.
With `C[C@@H](NC[C@@H](O)[C@H](Cc1ccccc1)NC(=O)c1ccc(C(=O)N2CCN(C)CC2)cc1)c1ccccc1`, the pIC50 with Plasmodium falciparum [9] was 8.96.
Turning to `C=CCOC(=O)CC[C@H](NC(=O)[C@H](CC(=O)O)NC(=O)C(=O)[C@H](C)NC(=O)[C@H](C)NC(=O)[C@@H](NC(=O)[C@@H](NC(C)=O)C1CCCCC1)[C@@H](C)O)C(N)=O` (Ac-[Chg]TA[X1]DE(OAll)-NH2), the negative-log IC50 (pIC50) in [2] is 5.71; in series [5] it was 6.70. Moreover, the inhibition at 100 µM with Plasmodium falciparum [3] is 13%. In addition, in series [6], the Ratio IC50 amounted to 9.
For `C=CCOC(=O)CC[C@H](NC(=O)[C@H](CO)NC(=O)C(=O)[C@H](C)NC(=O)[C@H](C)NC(=O)[C@@H](NC(=O)[C@@H](NC(C)=O)C1CCCC1)[C@@H](C)O)C(N)=O` (Ac-[Gly(cPent)]TA[X1]SE(OAll)-NH2), the pIC50 in [2] was 4.49; in series [5] it was 4.96. Further, the inhibition at 100 µM with Plasmodium falciparum [3] amounted to 11%.
As to `CC[C@H](C)[C@H](NC(C)=O)C(=O)N[C@H](C(=O)N[C@@H](C)C(=O)N[C@@H](C)C(=O)C(=O)N[C@@H](CC(=O)O)C(N)=O)[C@@H](C)O` (Ac-ITA[X1]D-NH2), the inhibition at 100 µM with Plasmodium falciparum [3] was 3%. Further, the pIC50 in series [5] was 6.77.
Take `C=CCOC(=O)CC[C@H](NC(=O)[C@H](CC(=O)O)NC(=O)C(=O)[C@H](C)NC(=O)[C@H](C)NC(=O)[C@@H](NC(=O)[C@H](CC1CCCCC1)NC(C)=O)[C@@H](C)O)C(N)=O` (Ac-[Cha]TA[X1]DE(OAll)-NH2): the pIC50 in [2] is 4.46; in [5] it was 5.39. Besides, the inhibition entry in the series with Plasmodium falciparum [3] was “inactive”. Further, the Ratio IC50 in series [6] worked out at 9. The ΔTm in series [10] was found to be 6.8 °C.
Regarding `C=CCOC(=O)CC[C@H](NC(=O)[C@H](Cc1nnn[nH]1)NC(=O)C(=O)[C@H](C)NC(=O)[C@H](C)NC(=O)[C@@H](NC(=O)[C@@H](NC(C)=O)[C@@H](C)CC)[C@@H](C)O)C(N)=O` (Ac-ITA[X1][Ala(1H-tetrazol-5-yl)]E(OAll)-NH2), the pIC50 is 4.61 in series [2] and 5.91 in series [5]. Moreover, the inhibition at 100 µM in the series with Plasmodium falciparum [3] is 2%.
With `C=CCOC(=O)CC[C@H](NC(=O)[C@H](CC(=O)O)NC(=O)C(=O)[C@H](C)NC(=O)[C@H](C)NC(=O)[C@@H](NC(=O)[C@@H](NC(C)=O)C1CCCC1)C1CCCC1)C(N)=O` (Ac-[Gly(cPent)][Gly(cPent)]A[X1]DE(OAll)-NH2), the pIC50 in series [2] is 7.00; in series [5], 7.10. For the same compound, the inhibition at 100 µM in the series with Plasmodium falciparum [3] was determined as 46%. Moreover, the inhibition at 25 µM in the series on Plasmodium falciparum [8] came out at 6%. Moreover, the Ratio IC50 in [6] was found to be 1.25.
In the case of `C=CCOC(=O)CC[C@H](NC(=O)[C@H](CC(=O)O)NC(=O)C(=O)[C@H](C)NC(=O)[C@H](C)NC(=O)[C@H](Cc1ccc(O)cc1)NC(=O)[C@@H](NC(C)=O)C1CCCC1)C(N)=O` (Ac-[Gly(cPent)]YA[X1]DE(OAll)-NH2), the pIC50 was 6.82 in series [2] and 7.60 in [5]. Also, in the series on Plasmodium falciparum [3], the inhibition at 100 µM worked out at 44%.
`C=CCOC(=O)CC[C@H](NC(=O)[C@H](CC(=O)O)NC(=O)C(=O)[C@H](C)NC(=O)[C@H](C)NC(=O)[C@H](CCCCN)NC(=O)[C@@H](NC(C)=O)[C@@H](C)CC)C(N)=O` (Ac-IKA[X1]DE(OAll)-NH2): the inhibition at 100 µM in the series with Plasmodium falciparum [3] turned out to be 9%. The pIC50 in series [5] is 6.85.
For the compound `CC[C@H](C)[C@H](NC(=O)[C@H](CCCCN)NC(=O)CCC(C)C)C(=O)N[C@H](C(=O)N[C@@H](C)C(=O)N[C@@H](CCC(N)=O)C(=O)C(=O)N[C@@H](CC(=O)O)C(=O)N[C@@H](CC(=O)O)C(=O)N[C@@H](CCC(N)=O)C(=O)N[C@@H](CCC(N)=O)C(N)=O)[C@@H](C)O` ({Pentanoyl(4-Me)}-KITA[X3]DDQQ-NH2), in series [11], the pKi was 5.00.
As for `C=CCOC(=O)CC[C@H](NC(=O)[C@H](CC(=O)O)NC(=O)C(=O)[C@H](C)NC(=O)[C@H](CO)NC(=O)[C@@H](NC(=O)[C@@H](NC(C)=O)C1CCCC1)[C@@H](C)O)C(N)=O` (Ac-[Gly(cPent)]TS[X1]DE(OAll)-NH2), the inhibition entry in the series with Plasmodium falciparum [3] is “inactive”. Moreover, the pIC50 in [5] was 6.30.
